DNMT1 inh = inhibitors of human DNMT1 | P26358 | DNMT1 molecular beacon, Hinp1I cleavage, fluorescence | inhibition (reported as % activation of signal), % at 10 µM | 360,000 compounds, 0.83% hits | AID 588458; in the data active = inhibition above about 50%
Rpn11 inh = inhibitors of human proteasome Rpn11. AID 588493. 360,000 compounds, 0.59% hits. human 26S proteasome, Ub4-pepOG fluorescence polarization; 20S core pre-blocked with epoxomicin. inhibition, % at 20 µM;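 active = inhibition at 20 µM, scaled to each plate's controls, above about 33%, limit read from the data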
Target sequence (O00487 whole entry, looked up): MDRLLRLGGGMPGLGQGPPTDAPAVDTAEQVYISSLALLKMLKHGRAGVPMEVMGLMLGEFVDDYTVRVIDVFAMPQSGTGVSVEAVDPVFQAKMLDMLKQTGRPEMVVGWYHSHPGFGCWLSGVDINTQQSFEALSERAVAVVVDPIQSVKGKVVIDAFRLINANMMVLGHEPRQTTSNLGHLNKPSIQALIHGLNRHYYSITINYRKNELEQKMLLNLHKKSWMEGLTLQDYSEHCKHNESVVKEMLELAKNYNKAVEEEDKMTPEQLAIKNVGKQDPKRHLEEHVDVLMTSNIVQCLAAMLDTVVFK
SKN-1 block = C. elegans SKN-1 inhibition. C. elegans VP596 Pgst-4::GFP/RFP ratio, acrylamide-induced, 24 h. inhibition, % at 21.8 µM. 360,000 compounds, 0.49% hits. AID 624304;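 active = interference check ratio from 0.5 to 1.5 plus GFP to RFP signal ratio inhibition reaching or exceeding a fixed threshold, cut at about 30% in these data, passing the limit was not always enough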
CSN deneddyl inh = blocks human CSN-mediated cullin deneddylation; AID 651999; Purified CSN, SCF-Nedd8-OG deneddylation, fluorescence polarization; Q92905; inhibition, % at 12.5 µM; 360,000 compounds, 0.38% hits;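 active = pattern-corrected inhibition above about 35%, with an unprinted fluorescence ratio check between 0.5 and 1.5, limit read from the data, passing the limit was not always enough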;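 note: 0% = enzyme with substrate and 100% = substrate without enzyme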
Target sequence (Q92905 whole entry, looked up, one chain of several): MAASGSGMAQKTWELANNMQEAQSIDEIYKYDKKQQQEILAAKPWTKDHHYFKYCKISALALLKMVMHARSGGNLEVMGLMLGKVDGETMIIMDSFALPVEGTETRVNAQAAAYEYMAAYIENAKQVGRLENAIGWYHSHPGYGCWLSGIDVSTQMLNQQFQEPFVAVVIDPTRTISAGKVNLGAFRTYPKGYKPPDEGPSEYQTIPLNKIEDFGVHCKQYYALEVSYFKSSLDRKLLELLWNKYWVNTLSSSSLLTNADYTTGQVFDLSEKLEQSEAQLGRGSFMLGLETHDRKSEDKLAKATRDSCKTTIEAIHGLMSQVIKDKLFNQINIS
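Assay system: Purified human Csn5 enzyme expressed in HEK293T cells | Amount: Enzyme 0.24 nM | Measured by: Fluorescence polarization readout | Medium: Tris/NaCl/DTT buffer, pH 7.5 | Compound dosing: One concentration, 12.5 µM, 0.25% DMSO | Times: 90 min incubation of compound, enzyme and substrate at room temperature | Control set: no-enzyme wells high, enzyme-with-substrate wells low | Read-out: % inhibition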
MT1-MMP act inh = inhibitors of human MT1-MMP activation; HT1080 RFP-PRO-GFP cells, GFP/RFP ratio fluorescence, overnight; percent of plate control window, DMSO zero; GFP/RFP ratio change, % at 20 µM; 360,000 compounds, 0.061% hits;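 active = GFP/RFP ratio change of at least 30% with cell ATP level not reduced by more than half and red fluorescence within 50% of control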
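Compound: 20 µM single dose, 1% DMSO / System: HT1080 RFP-PRO-GFP cells / Controls: DMSO and RFP-L50D-GFP cell wells / Read-out basis: GFP/RFP fluorescence ratio / Schedule: overnight compound exposure at 37 °C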
SUMO1-SIM PPI = SUMO1-SIM interaction modulation; P63165; SUMO1 binding to a labelled peptide, TR-FRET, 1 h; inhibition, % at 20 µM; 360,000 compounds, 0.33% hits; AID 602429; in the data active = inhibition above about 37%
The depositor's hits bear a star. Most compounds without a hit are left out; they make up all but 2.3% or so of the library.

Screening CCn1c(SCC(=O)Nc2cc(C)on2)nc2sc3c(c2c1=O)CCCC3 returned DNMT1 inh 48, Rpn11 inh 19, SKN-1 block 2, CSN deneddyl inh 3, MT1-MMP act inh -3 and SUMO1-SIM PPI 0.
O=C(NC1CCCC1)C(C1CC1)n1c(-c2ccnc3ccccc23)nc2ccccc21 (stereo unspecified) was read as SKN-1 block 6, CSN deneddyl inh -1, MT1-MMP act inh -5 and SUMO1-SIM PPI -2.
Screening CC(/C=C1\N=C(SCc2ccccc2Cl)SC1=O)=C\c1ccccc1 returned DNMT1 inh 101*, Rpn11 inh 23, SKN-1 block -6, CSN deneddyl inh 0, MT1-MMP act inh -7 and SUMO1-SIM PPI 0.
Screening O=C1NC(Cc2ccccc2)c2nc3ccccc3c(=O)n2-c2cc3ccccc3cc21 (stereo unspecified) returned DNMT1 inh -6, Rpn11 inh 2, SKN-1 block 15, CSN deneddyl inh 2, MT1-MMP act inh -5 and SUMO1-SIM PPI -2.
`COCCOC(=O)/C(=C/c1ccc(OC(=O)c2ccccc2)cc1)C(C)=O` gave DNMT1 inh 25, Rpn11 inh -4, SKN-1 block 1, CSN deneddyl inh 3, MT1-MMP act inh 0 and SUMO1-SIM PPI 14.
For Cc1c(C(=O)OCc2ccccc2)[nH]c2c1C(=O)CC(c1ccco1)C2 (stereo unspecified) the results were DNMT1 inh 68*, Rpn11 inh -8, SKN-1 block 6, CSN deneddyl inh 19, MT1-MMP act inh 3 and SUMO1-SIM PPI 8.
Screening O=C1CCCC(=NNC(=O)c2cc3ccccc3cc2O)C1 returned DNMT1 inh -8, SKN-1 block 7, CSN deneddyl inh 72*, MT1-MMP act inh -14 and SUMO1-SIM PPI -1.
For Cc1cc(C)n2c(NC3CCCCC3)c(-c3cccnc3)nc2n1 the results were SKN-1 block 15, CSN deneddyl inh 2, MT1-MMP act inh -4 and SUMO1-SIM PPI -10.
Cc1cc(C)n(Cc2ccc(C(=O)NCc3ccco3)o2)n1 was read as DNMT1 inh 3, Rpn11 inh 2, SKN-1 block 36*, CSN deneddyl inh -1, MT1-MMP act inh 1 and SUMO1-SIM PPI 1.
`O=C(NCc1ccco1)c1sc2cc(Cl)ccc2c1Cl` gave DNMT1 inh 2, Rpn11 inh 4, SKN-1 block 38*, CSN deneddyl inh 11, MT1-MMP act inh 5 and SUMO1-SIM PPI -6.
For COC(=O)[C@@]12C[C@@H](CC(=O)N3CCOCC3)C(=O)N(Cc3ccccc3)C1=CCC(C)(C)C2 the results were SKN-1 block -4, CSN deneddyl inh -8, MT1-MMP act inh -2 and SUMO1-SIM PPI 0.
Screening Fc1cccc(Cc2c(-c3ccc(Cl)cc3)nc3ccc(Br)cn23)c1 returned DNMT1 inh 1, Rpn11 inh 33, SKN-1 block 13, CSN deneddyl inh 2, MT1-MMP act inh -14 and SUMO1-SIM PPI -6.
Screening Cc1[nH]c2ccccc2c1Cc1n[nH]c(=S)n1C returned DNMT1 inh 0, Rpn11 inh -7, SKN-1 block 9, CSN deneddyl inh -3, MT1-MMP act inh 3 and SUMO1-SIM PPI -3.
`COc1ccc(C(=O)Nc2nc3c(s2)Cc2cc(OC)ccc2-3)cc1` gave DNMT1 inh -17, Rpn11 inh 33, SKN-1 block 2, CSN deneddyl inh 34, MT1-MMP act inh -8 and SUMO1-SIM PPI -2.
O=C1/C(=C\c2ccc(C(F)(F)F)cc2)CSc2sccc21 was read as DNMT1 inh 0, Rpn11 inh -10, SKN-1 block 37*, CSN deneddyl inh -1, MT1-MMP act inh 0 and SUMO1-SIM PPI 3.
Screening O=C(NCc1cccnc1)c1cc(C2CCCN(S(=O)(=O)c3cccc4cccnc34)C2)on1 (stereo unspecified) returned DNMT1 inh -1, Rpn11 inh -2, SKN-1 block 1, CSN deneddyl inh -2, MT1-MMP act inh 0 and SUMO1-SIM PPI 0.
For COCCNc1nc(-c2ccccc2CO)c2sc(-c3ccccc3)cc2n1 the results were DNMT1 inh -6, Rpn11 inh 4, SKN-1 block 16, CSN deneddyl inh 6, MT1-MMP act inh -2 and SUMO1-SIM PPI -10.
For CC1=C(C(=O)OCC2CCCO2)C(c2ccccc2OC(C)C)C2=C(CC(c3ccco3)CC2=O)N1 (stereo unspecified) the results were DNMT1 inh -7, Rpn11 inh 0, SKN-1 block 40*, CSN deneddyl inh -3, MT1-MMP act inh -3 and SUMO1-SIM PPI -1.
Screening O=C(NCCNCc1ccccc1)c1ccco1 returned DNMT1 inh 68*, Rpn11 inh 0, SKN-1 block -10, CSN deneddyl inh 21, MT1-MMP act inh 5 and SUMO1-SIM PPI -7.
CCOC(=O)C1CCN(c2ncnc3c2[nH]c2cccc(OC)c23)CC1 was read as DNMT1 inh -3, Rpn11 inh 3, SKN-1 block 14, CSN deneddyl inh -2, MT1-MMP act inh 5 and SUMO1-SIM PPI 9.
`Cc1cc(/C=N/NC(N)=S)c(O)c(/C=N/NC(N)=S)c1` gave DNMT1 inh 53*, Rpn11 inh -108, SKN-1 block -7, CSN deneddyl inh -33, MT1-MMP act inh -122 and SUMO1-SIM PPI -7.
For Cc1oc(-c2ccc(-c3ccccc3)cc2)nc1CN(C)C1CCOC1 (stereo unspecified) the results were DNMT1 inh -2, Rpn11 inh 0, SKN-1 block 65*, CSN deneddyl inh 0, MT1-MMP act inh 1 and SUMO1-SIM PPI -13.
For Cc1cc2ccccn2c1C(=O)Nc1cccc(Cl)c1 the results were DNMT1 inh -3, Rpn11 inh -3, SKN-1 block 62*, CSN deneddyl inh 6, MT1-MMP act inh -11 and SUMO1-SIM PPI -2.
Screening CCCCCCCCN1C(=O)[C@H](CC(=O)NCc2cccc(C(F)(F)F)c2)C[C@@]2(C(=O)OC)CC(C)(C)CC=C12 returned SKN-1 block -19, CSN deneddyl inh 1, MT1-MMP act inh -12 and SUMO1-SIM PPI 2.
`O=[N+]([O-])c1ccc(COc2cccc3cccnc23)cc1` gave DNMT1 inh -4, Rpn11 inh -7, SKN-1 block 36*, CSN deneddyl inh -2, MT1-MMP act inh 3 and SUMO1-SIM PPI -33.
`C#Cc1cccc(-n2nnc(C(=O)OC)c2-c2ccccc2)c1` gave DNMT1 inh 1, Rpn11 inh -6, SKN-1 block 38*, CSN deneddyl inh -3, MT1-MMP act inh 0 and SUMO1-SIM PPI 2.
For C=CCNC(=O)c1cccc2c1C(=O)c1ccc(N3CCCC3)cc1S2(=O)=O the results were DNMT1 inh -1, SKN-1 block 18, CSN deneddyl inh 36*, MT1-MMP act inh -84 and SUMO1-SIM PPI -62.

Screening results from PubChem BioAssay.
